PLC-gamma1 inh: PLC-gamma1 enzyme inhibitors, primary screen, biochemical, fluorescence, purified enzyme | 1-phosphatidylinositol 4,5-bisphosphate phosphodiesterase gamma-1 (Homo sapiens), P19174 | fluorogenic substrate | inhibition, % at 12.2 µM | 370,000 compounds, 0.84% hits; in the data active = inhibition above about 9.5%
Tn7 DDE FP: inhibitors of Tn7 peptide binding to fibrin DD(E), primary screen, biochemical, fluorescence polarization, human fibrin, Tn7 probe | Fibrinogen beta chain (Homo sapiens), P02675 | FP displacement of FITC-Tn7 peptide from fibrin DD(E); 0% = median of compound wells per plate | inhibition, % at 8.3 µM | 370,000 compounds, 0.13% hits;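 active = inhibition above the mean of compounds falling within the control limits plus 3 SD of them, cut at about 14% in these data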;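 also: 0% = plate median of compound wells and 100% = 10 µM Aha-Tn7 peptide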
Target sequence (P02675 whole entry, looked up): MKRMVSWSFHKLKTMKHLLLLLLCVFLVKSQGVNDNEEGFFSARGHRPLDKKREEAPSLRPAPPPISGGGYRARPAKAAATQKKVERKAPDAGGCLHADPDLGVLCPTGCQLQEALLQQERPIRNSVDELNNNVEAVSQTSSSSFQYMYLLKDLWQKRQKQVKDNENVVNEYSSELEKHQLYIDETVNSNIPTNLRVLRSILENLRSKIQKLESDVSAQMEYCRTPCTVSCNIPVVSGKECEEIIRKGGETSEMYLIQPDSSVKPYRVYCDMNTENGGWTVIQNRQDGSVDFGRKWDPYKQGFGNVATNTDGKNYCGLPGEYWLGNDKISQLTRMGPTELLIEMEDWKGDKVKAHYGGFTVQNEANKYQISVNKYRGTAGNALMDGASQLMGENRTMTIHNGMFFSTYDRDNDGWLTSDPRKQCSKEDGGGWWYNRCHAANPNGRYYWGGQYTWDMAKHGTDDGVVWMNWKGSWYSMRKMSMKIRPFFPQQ
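system = human fibrin DD(E) protein | quantity = DD(E) 2 µM final | medium = Tris/NaCl/CaCl2 buffer, pH 7.8 | also added = labelled Tn7 tracer, 0.1 µM | compound dosing = single point at 8.3 µM | timing = compound with protein 10 min, then 3 h after probe, room temperature | signal = FP measurement | benchmarks = Aha-Tn7 high control | repeats = one replicate per compound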
DDE Tn6 FP inh: inhibitors of Tn6 peptide binding to fibrin DD(E), primary screen, biochemical, fluorescence polarization, human fibrin, Tn6 probe. 370,000 compounds, 0.21% hits. Fibrinogen beta chain (Homo sapiens), P02675. Fibrin DD(E) TRITC-Tn6 fluorescence polarization displacement. inhibition, % at 8.3 µM;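 active = inhibition above a per-campaign cutoff: mean of compounds within control limits plus 3 SD, cut at about 15% in these data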;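 also: 0% = median of all compound wells on the plate and 100% = blocking peptide control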
proKLK7 act: proKLK7 zymogen activators, primary screen, biochemical, fluorescence intensity. Kallikrein-7 (Homo sapiens), P49862. purified proKLK7, EDANS-DABCYL substrate fluorescence; 100% is mature enzyme control, 0% vehicle. activation, % at 7 µM. 370,000 compounds, 0.9% hits;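 active = activation above the mean of all tested compounds plus 3 SD, computed per campaign excluding outliers beyond control limits, cut at about 13% in these data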
Target sequence (P49862 whole entry, looked up): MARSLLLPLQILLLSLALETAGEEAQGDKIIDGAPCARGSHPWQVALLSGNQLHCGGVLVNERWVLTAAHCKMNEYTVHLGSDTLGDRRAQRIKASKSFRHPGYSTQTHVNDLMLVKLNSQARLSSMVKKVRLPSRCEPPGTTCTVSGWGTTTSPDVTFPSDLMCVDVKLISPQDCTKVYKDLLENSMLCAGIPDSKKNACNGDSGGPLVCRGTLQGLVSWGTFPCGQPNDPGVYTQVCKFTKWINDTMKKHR
NRP1-CendR mod: modulators of CendR peptide binding to NRP-1, primary screen, biochemical, fluorescence polarization, uHTS. inhibition, % at 25 µM. 360,000 compounds, 0.85% hits. AID 602438, 2012. FAM-RPARPAR peptide binding to NRP-1. Neuropilin-1 (Homo sapiens), O14786;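 active = inhibition or corrected inhibition above about 18%, plus a signal ratio from 0.5 to 1.5, limit read from the data, passing the limit was not always enough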
PLCb3 inh: human PLC-beta3 inhibitors, primary screen, biochemical, fluorescence; Purified PLC-beta3, fluorogenic substrate; inhibition, % at 12.2 µM; 370,000 compounds, 0.18% hits; AID 720704, 2013; in the data active = inhibition above about 11%;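 also: 0% = median of compound wells on plate and 100% = full blocker control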
proKLK7 act conf: proKLK7 zymogen activators, confirmation, biochemical, fluorescence intensity, triplicate; AID 686949, 2013; purified proKLK7, EDANS-DABCYL substrate fluorescence; scaled: vehicle 0, mature enzyme 100; activation, % at 7 µM; 3,200 compounds, 68% hits; shares compounds with proKLK7 act;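 active = activation, as change over the incubation, above the mean of all tested compounds plus 3 SD, cut at about 13% in these data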
EDANS-DABCYL int: EDANS-DABCYL substrate optical interference, artefact control for kallikrein-7 zymogen activator project, biochemical, fluorescence intensity, high throughput; no enzyme, 4 h; solvent 0%, active enzyme control 100%; activation, % at 7 µM; shares compounds with proKLK7 act; 3,200 compounds, 80% hits; AID 686952, 2013;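 active = activation above the all-compound mean plus 3 SD, ignoring values outside control-based bounds, cut at about 4.8% in these data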;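 also: value is the 4 h activation minus the activation read at time zero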
EDANS interf: optically interferes with EDANS-DABCYL fluorescence, kallikrein-7 activator counter-screen; AID 720493; EC50, µM; shares compounds with proKLK7 act; 250 compounds, 20% hits; EDANS-DABCYL peptide fluorescence interference, no enzyme;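 active = compounds that raise the fluorescence signal in this interference counterscreen, with EC50 at or below 10 µM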;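 also: intact quenched peptide substrate alone read at 355 nm excitation and 520 nm emission; signal is fluorescence gain from T0 to T4 after four hours at room temperature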
* = called active by the depositor; i = inactive; · = not tested or not shown. A selection: hits, their analogues and other compounds. The true share with any hit is near 3%.

SMILES	PLC-gamma1 inh	Tn7 DDE FP	DDE Tn6 FP inh	proKLK7 act	NRP1-CendR mod	PLCb3 inh	proKLK7 act conf	EDANS-DABCYL int	others
N#Cc1cc2ccncc2c2ccccc12	0.4	5.4	1.4	0.5	-3.4	1.0	·	·
C/C(=N/NC(=O)CSc1nnc(-c2ccccc2)n1-c1ccc(Cl)cc1)c1cccc(O)c1	-1.3	0.5	6.0	0.2	·	2.9	·	·
CC(c1ccccc1)N1CC[C@H]2C=CC[C@@H](C(=O)Nc3ccc(F)c(F)c3)[C@H]2C1=O (some centres not stated)	-1.4	9.7	-0.3	·	·	5.2	·	·
Cc1ccccc1-n1c(SCc2cc(=O)n3ccccc3n2)nc2[nH]ncc2c1=O	-53.7	-8.1	8.7	1.8	-0.4	-66.8	·	·
CC(OC(=O)C1CCN(S(=O)(=O)c2ccccc2)CC1)C(=O)Nc1ncc(Cl)cc1Cl (configuration not stated)	-3.1	2.1	6.0	-0.6	-2.4	4.1	·	·
CCN1CCSc2ccc(C(=O)NCc3cccc(Br)c3)cc21	i	6.4	3.8	5.9	-0.7	i	·	·
O=C(Nc1ccc2c(c1)[nH]c(=O)c1ccccc12)C(F)(F)F	-296.1	-5.2	3.6	211.4*	-14.6	-370.0	163.3*	153.4*
C=CCN(CC#Cc1ccc(OC)cc1)CC=C	-0.6	8.8	3.2	-0.8	·	0.8	·	·
Cc1cc(=O)oc2c3c4c(cc12)OCCN4CCC3	i	-0.6	-0.7	69.6*	-28.6	i	66.7*	63.9*
N#Cc1c(N2CCOCC2)nc(N)c2c(N)nc3c(c12)CC(CCl)O3 (configuration not stated)	i	4.5	5.4	72.7*	-16.9	i	76.0*	19.3*	EDANS interf=>69.5
CCOC(=O)Cn1c(=NC(=O)c2cc(-c3cccs3)nc3ccccc23)sc2cc(S(N)(=O)=O)ccc21	-282.5	4.2	3.8	171.5*	-52.1	-291.4	-1.9	-15.1
COCCNC(=O)C1(S(=O)(=O)c2ccccc2)CC=CC1	4.4	-1.1	-1.5	0.8	11.7	5.6	·	·
Cc1ccc2nc3c(cc(C(=O)NCC4CCCO4)c(=N)n3CCCOC(C)C)c(=O)n2c1 (configuration not stated)	i	-8.8	-6.2	106.0*	-23.6	i	44.8*	44.1*
COc1ccc(COc2cc(-c3cccc(OC)c3)nc3ccc(NC(=O)c4ccc(C)cc4)cc23)cc1	-9.2	-8.5	-0.2	-7.7	8.5	-14.0	·	·
O=C(NNS(=O)(=O)c1ccccc1[N+](=O)[O-])c1cc2ccccc2cc1O	-43.6	2.9	-11.7	14.3*	23.3*	-62.8	21.5*	19.9*
C=CCN(CC=C)Cc1c(O)ccc2c(=O)c(-c3ccccc3)coc12	i	-4.3	5.4	37.6*	-12.3	i	25.6*	28.6*
O=C(Nc1ccc(F)cc1)Nc1c(-c2ccc(F)cc2)nc2ncccn12	-42.0	-2.7	0.9	14.7*	·	-56.8	4.6	5.1*
CC(C)C(=O)N1CC[C@H]2[C@H](CCCN2Cc2ccc(F)cc2)C1	9.4	1.9	-0.2	-0.3	·	2.7	·	·
N#Cc1c(N)n(-c2ccc(C(=O)O)cc2)c2nc3ccccc3nc12	i	8.8	9.4	68.6*	-78.4	i	78.7*	78.7*
O=C(Cn1c(NCCO)nc2ccccc21)c1ccccc1	-0.5	0.0	1.0	0.4	9.1	1.3	·	·
COc1ccc(-c2cnc3cccnn23)cn1	i	0.8	3.0	39.3*	0.0	i	27.4*	38.3*
Cn1c(C(=O)NCCN2CCOCC2)cc2c(=O)n3ccccc3nc21	i	-9.2	0.4	59.7*	7.6	i	66.9*	74.2*
Cc1nc2ccccn2c1C(=O)NCCCN1CCOCC1	-2.6	0.0	-6.9	0.8	14.0	-0.9	·	·
CCCCc1cc(=O)oc2cc(C)cc(OC(C)C(=O)O)c12 (configuration not stated)	-495.0	-0.5	-0.3	19.8*	-4.2	i	31.4*	33.2*
CCc1cc(=O)oc2c(CNCc3ccccc3F)c(O)c(Cl)cc12	i	-4.8	-3.8	36.4*	-4.8	i	61.4*	66.0*
SMILES	PLC-gamma1 inh	Tn7 DDE FP	DDE Tn6 FP inh	proKLK7 act	NRP1-CendR mod	PLCb3 inh	proKLK7 act conf	EDANS-DABCYL int	others
CCCn1nnnc1NCc1cccc(OC)c1OC	0.8	-4.7	0.7	-0.1	14.8	-3.7	·	·
C[C@H](O)[C@@H]1CN2CCc3c([nH]c4c(-c5ccccc5)cccc34)[C@@H]2C[C@@H]1N(C)C(=S)NCCc1ccccc1	-337.4	4.0	0.8	1.2	·	-438.6	·	·
CCCC1CCC2(CCCN2CCOC(=O)Nc2cccc(Cl)c2)CC1 (configuration not stated)	1.9	-1.7	-5.0	·	·	1.8	·	·
CCC(CC)CC1CN2CCc3cc(OC)c(OC)cc3C2CC1(O)CC (configuration not stated)	-445.0	-0.6	-0.6	29.7*	-15.1	i	19.8*	16.9*	EDANS interf=>69.5
COc1ccc(C2CC(=O)C(c3ccc(Br)cc3)=CN2Cc2ccccc2)cc1 (configuration not stated)	-35.5	-7.0	-3.6	-1.7	·	-56.4	·	·
Cc1cc(-c2nc3ccccc3s2)ccc1N	i	-8.4	1.8	40.6*	-9.6	i	-13.9	-15.3
COCCOC(=O)N(C)C[C@@H]1OCCCC[C@H](C)Oc2ccc(NC(=O)Nc3ccccc3)cc2C(=O)N([C@@H](C)CO)C[C@H]1C	-0.3	3.0	6.1	·	·	-0.2	·	·
Cc1ccc(C2CCC3(CCC(=O)N3CCOC(=O)Nc3ccc(F)cc3)CC2)cc1 (configuration not stated)	1.4	6.5	-6.3	-0.2	·	-2.0	·	·
O=C(NCCN1CCOCC1)c1ccc2c(c1)N(Cc1ccccc1)CCS2	i	-1.9	4.7	21.1*	-5.3	i	-47.8	-47.3

Compound activity deposited in PubChem by several laboratories.
